Measurements published in ChEMBL document CHEMBL4689842, “EUbOPEN Chemogenomics Library wave 1” (2021).
Several values for one entry are separate records, joined by “and”; a condition that tells them apart may be missing. Identical values can stand only once.

Tests used:
Format in all cases: toxicity, cell-based
HEK-293T [1] = assay: Incucyte cell viability with HEK293T; conditions: human, 10 µM, compound concentration 10 uM; also: filed as whole numbers so only -1 and 0 and 1 occur
U2OS [2] = assay: Incucyte cell viability with U2OS; conditions: human, 10 µM, compound concentration 10 uM; also: filed as whole numbers so only -1 and 0 and 1 occur
U2OS [3] = assay: Multiplex assay against U2OS; conditions: human, 10 µM, compound concentration 10 uM
Method in brief: (§1)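 Live cells were stained at seeding with Hoechst33342, BioTracker Green Microtubule Cytoskeleton Dye, MitoTracker Red and Annexin V Alexa Fluor 680. Following compound addition, they were imaged on a CQ1 microscope at 37°C and 5% CO2 and gated by CellPathfinder machine learning into Hoechst high-intensity objects or normal cells, with normal cells split into healthy, pyknosed or fragmented nuclei and pyknosed cells into mitotic or apoptotic. Tubulin, mitochondrial-mass and membrane-permeability phenotypes are per cents of healthy-nucleus cells.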

HEK-293T [4] = assay: Multiplex assay against HEK293T; conditions: human, 10 µM, compound concentration 10 uM; method in brief: as §1
Fibroblast [5] = assay: Multiplex assay against human fibroblast; conditions: 10 µM, compound concentration 10 uM; method in brief: as §1
Fibroblast [6] = assay: Incucyte cell viability with human fibroblast; conditions: 10 µM, compound concentration 10 uM; also: filed as whole numbers so only -1 and 0 and 1 occur
[7] = 6 h, replicate number 1, timepoint 6 hours
[8] = 12 h, replicate number 1, timepoint 12 hours
[9] = 18 h, replicate number 1, timepoint 18 hours
[10] = 24 h, replicate number 1, timepoint 24 hours
[11] = 0 h, replicate number 1, timepoint 0 hours

CCN1CCN(Cc2ccc(NC(=O)c3ccc(C)c(Oc4ccnc5[nH]ccc45)c3)cc2C(F)(F)F)CC1.Cl.Cl.Cl.O
Growth Rate (HEK-293T [1]; 0 h, replicate number 2, timepoint 0 hours): 0 | Growth Rate (HEK-293T [1]; [7]): 0 | Growth Rate (HEK-293T [1]; [8]): 0 | Growth Rate (HEK-293T [1]; [9]): 0 | Growth Rate (HEK-293T [1]; [10]): 0 | Growth Rate (U2OS [2]; [11]): 0 | Growth Rate (U2OS [2]; [7]): 0 | Growth Rate (U2OS [2]; 6 h, replicate number 2, timepoint 6 hours): 1 | Growth Rate (U2OS [2]; [8]): 0 | Growth Rate (U2OS [2]; [9]): 0 | Growth Rate (U2OS [2]; [10]): 0 | Population Apoptotic (%) (U2OS [3]; 12 h, replicate 1): 66% and 38% | Population Healthy Nuclei (%) (U2OS [3]; 12 h, replicate 1): 34% and 87% | Population Hoechst High Intensity Objects (%) (U2OS [3]; 12 h, replicate 1): 7% and 4% | Population Membrane Permeable-Phenotype (%) (U2OS [3]; 12 h, replicate 1): 18% and 17% | Population Mitotic Cells (%) (U2OS [3]; 12 h, replicate 1): 33% and 61% | Population Normal (%) (U2OS [3]; 12 h, replicate 1): 92% and 95% | Total Cell Count (U2OS [3]; 12 h, replicate 1): 219 and 182 | Population Fragmented Nuclei (%) (U2OS [3]; 12 h, replicate 2): 17% and 9% | Population Healthy Nuclei (%) (U2OS [3]; 12 h, replicate 2): 40% and 83% | Population Hoechst High Intensity Objects (%) (U2OS [3]; 12 h, replicate 2): 14% and 11% | Population Membrane Permeable-Phenotype (%) (U2OS [3]; 12 h, replicate 2): 20% and 10% | Population Mitotic Cells (%) (U2OS [3]; 12 h, replicate 2): 30% and 87% | Population Normal (%) (U2OS [3]; 12 h, replicate 2): 85% and 88% | Population Pyknosed Nuclei (%) (U2OS [3]; 12 h, replicate 2): 42% | Total Cell Count (U2OS [3]; 12 h, replicate 2): 113 and 91 | Population Apoptotic (%) (U2OS [3]; 24 h, replicate 1): 37% | Population Normal (%) (U2OS [3]; 24 h, replicate 1): 79% and 98% | Population Pyknosed Nuclei (%) (U2OS [3]; 24 h, replicate 1): 10% | Population Tubulin-Different-Phenotype (%) (U2OS [3]; 24 h, replicate 1): 10% | Total Cell Count (U2OS [3]; 24 h, replicate 1): 255 and 248 | Population Apoptotic (%) (U2OS [3]; 24 h, replicate 2): 90% and 58% | Population Fragmented Nuclei (%) (U2OS [3]; 24 h, replicate 2): 16% and 11% | Population Hoechst High Intensity Objects (%) (U2OS [3]; 24 h, replicate 2): 23% and 18% | Population Normal (%) (U2OS [3]; 24 h, replicate 2): 76% and 81% | Total Cell Count (U2OS [3]; 24 h, replicate 2): 133 and 117 | Population Apoptotic (%) (HEK-293T [4]; 12 h, replicate 1): 19% and 50% | Population Fragmented Nuclei (%) (HEK-293T [4]; 12 h, replicate 1): 21% and 19% | Population Healthy Nuclei (%) (HEK-293T [4]; 12 h, replicate 1): 47% and 20% | Population Hoechst High Intensity Objects (%) (HEK-293T [4]; 12 h, replicate 1): 20% and 25% | Population Membrane Permeable-Phenotype (%) (HEK-293T [4]; 12 h, replicate 1): 5% and 7% | Population Mitotic Cells (%) (HEK-293T [4]; 12 h, replicate 1): 80% and 49% | Population Normal (%) (HEK-293T [4]; 12 h, replicate 1): 79% and 74% | Population Pyknosed Nuclei (%) (HEK-293T [4]; 12 h, replicate 1): 31% and 60% | Total Cell Count (HEK-293T [4]; 12 h, replicate 1): 451 and 581 | Population Fragmented Nuclei (%) (HEK-293T [4]; 12 h, replicate 2): 3% and 6% | Population Healthy Nuclei (%) (HEK-293T [4]; 12 h, replicate 2): 66% and 86% | Population Hoechst High Intensity Objects (%) (HEK-293T [4]; 12 h, replicate 2): 5% and 2% | Population Membrane Permeable-Phenotype (%) (HEK-293T [4]; 12 h, replicate 2): 2% and 1% | Population Mitotic Cells (%) (HEK-293T [4]; 12 h, replicate 2): 47% and 87% | Population Normal (%) (HEK-293T [4]; 12 h, replicate 2): 94% and 97% | Total Cell Count (HEK-293T [4]; 12 h, replicate 2): 837 and 1347 | Population Fragmented Nuclei (%) (HEK-293T [4]; 24 h, replicate 1): 21% and 23% | Population Healthy Nuclei (%) (HEK-293T [4]; 24 h, replicate 1): 25% and 58% | Population Hoechst High Intensity Objects (%) (HEK-293T [4]; 24 h, replicate 1): 29% and 13% | Population Membrane Permeable-Phenotype (%) (HEK-293T [4]; 24 h, replicate 1): 8% and 7% | Population Normal (%) (HEK-293T [4]; 24 h, replicate 1): 70% and 86% | Total Cell Count (HEK-293T [4]; 24 h, replicate 1): 528 and 497 | Population Healthy Nuclei (%) (HEK-293T [4]; 24 h, replicate 2): 71% and 83% | Population Hoechst High Intensity Objects (%) (HEK-293T [4]; 24 h, replicate 2): 6% and 5% | Population Membrane Permeable-Phenotype (%) (HEK-293T [4]; 24 h, replicate 2): 1% and 3% | Population Mitotic Cells (%) (HEK-293T [4]; 24 h, replicate 2): 32% and 91% | Population Normal (%) (HEK-293T [4]; 24 h, replicate 2): 93% and 94% | Total Cell Count (HEK-293T [4]; 24 h, replicate 2): 779 and 2092 | Population Apoptotic (%) (Fibroblast [5]; 12 h, replicate 1): 75% and 44% | Population Fragmented Nuclei (%) (Fibroblast [5]; 12 h, replicate 1): 42% and 25% | Population Healthy Nuclei (%) (Fibroblast [5]; 12 h, replicate 1): 42% and 50% | Population Hoechst High Intensity Objects (%) (Fibroblast [5]; 12 h, replicate 1): 20% | Population Membrane Permeable-Phenotype (%) (Fibroblast [5]; 12 h, replicate 1): 6% and 2% | Population Mitochondria Different-Phenotype (%) (Fibroblast [5]; 12 h, replicate 1): 8% | Population Mitotic Cells (%) (Fibroblast [5]; 12 h, replicate 1): 25% and 55% | Population Normal (%) (Fibroblast [5]; 12 h, replicate 1): 79% | Population Pyknosed Nuclei (%) (Fibroblast [5]; 12 h, replicate 1): 14% and 25% | Population Tubulin-Different-Phenotype (%) (Fibroblast [5]; 12 h, replicate 1): 13% and 25% | Total Cell Count (Fibroblast [5]; 12 h, replicate 1): 169 and 323 | Population Fragmented Nuclei (%) (Fibroblast [5]; 12 h, replicate 2): 74% and 45% | Population Healthy Nuclei (%) (Fibroblast [5]; 12 h, replicate 2): 23% and 34% | Population Hoechst High Intensity Objects (%) (Fibroblast [5]; 12 h, replicate 2): 36% and 41% | Population Membrane Permeable-Phenotype (%) (Fibroblast [5]; 12 h, replicate 2): 18% and 0% | Population Mitochondria Different-Phenotype (%) (Fibroblast [5]; 12 h, replicate 2): 0% and 12% | Population Mitotic Cells (%) (Fibroblast [5]; 12 h, replicate 2): 100% and 44% | Population Normal (%) (Fibroblast [5]; 12 h, replicate 2): 63% and 58% | Population Tubulin-Different-Phenotype (%) (Fibroblast [5]; 12 h, replicate 2): 18% and 37% | Total Cell Count (Fibroblast [5]; 12 h, replicate 2): 74 and 79 | Population Apoptotic (%) (Fibroblast [5]; 24 h, replicate 1): 76% and 41% | Population Fragmented Nuclei (%) (Fibroblast [5]; 24 h, replicate 1): 45% and 29% | Population Healthy Nuclei (%) (Fibroblast [5]; 24 h, replicate 1): 46% | Population Hoechst High Intensity Objects (%) (Fibroblast [5]; 24 h, replicate 1): 23% and 52% | Population Membrane Permeable-Phenotype (%) (Fibroblast [5]; 24 h, replicate 1): 5% and 2% | Population Mitochondria Different-Phenotype (%) (Fibroblast [5]; 24 h, replicate 1): 13% and 14% | Population Mitotic Cells (%) (Fibroblast [5]; 24 h, replicate 1): 23% and 58% | Population Normal (%) (Fibroblast [5]; 24 h, replicate 1): 76% and 47% | Population Pyknosed Nuclei (%) (Fibroblast [5]; 24 h, replicate 1): 8% and 23% | Population Tubulin-Different-Phenotype (%) (Fibroblast [5]; 24 h, replicate 1): 20% and 32% | Total Cell Count (Fibroblast [5]; 24 h, replicate 1): 210 and 306 | Population Apoptotic (%) (Fibroblast [5]; 24 h, replicate 2): 50% and 30% | Population Fragmented Nuclei (%) (Fibroblast [5]; 24 h, replicate 2): 59% and 50% | Population Healthy Nuclei (%) (Fibroblast [5]; 24 h, replicate 2): 36% and 19% | Population Hoechst High Intensity Objects (%) (Fibroblast [5]; 24 h, replicate 2): 38% and 40% | Population Mitotic Cells (%) (Fibroblast [5]; 24 h, replicate 2): 50% and 69% | Population Normal (%) (Fibroblast [5]; 24 h, replicate 2): 61% and 60% | Population Tubulin-Different-Phenotype (%) (Fibroblast [5]; 24 h, replicate 2): 41% and 50% | Total Cell Count (Fibroblast [5]; 24 h, replicate 2): 76 and 70 | Growth Rate (Fibroblast [6]; [11]): 0 | Growth Rate (Fibroblast [6]; [7]): 1 | Growth Rate (Fibroblast [6]; [8]): 0 | Growth Rate (Fibroblast [6]; [9]): 0 | Growth Rate (Fibroblast [6]; [10]): 0
